Results on 4 compounds are retold here after ChEMBL document CHEMBL3745654, “N-Alkylated arylsulfonamides of (aryloxy)ethyl piperidines: 5-HT(7) receptor selectivity versus multireceptor profile” (Bioorg Med Chem, 2016).

A value given as a limit tells only on which side of the number the result lay.

The target in data set [1] is 5-hydroxytryptamine receptor 7 (Homo sapiens, UniProt P34969). Put plainly: Antagonist activity at human 5-HT7B receptor expressed in HEK293 cells assessed as inhibition of 5-carboxamidotryptamine-induced cAMP production. It is filed as functional, cell-based. A digest of the protocol: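 HEK293 cells stably expressing human 5-HT7b receptor. Compound's ability to inhibit cAMP production induced by 10 nM 5-CT was measured in triplicate at 8 concentrations (10^-11 to 10^-4 M). Kb = IC50/(1 + A/EC50), where A is agonist concentration.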

Data set [2] has as its target 5-hydroxytryptamine receptor 2A (Homo sapiens, UniProt P28223). Description: Displacement of [3H]-ketanserin from human 5-HT2A receptor expressed in HEK293 cells incubated for 1 hr. The format is cell-based. In short, it runs like this: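 Membranes from HEK293 cells stably expressing human 5-HT2A receptor, with [3H]-ketanserin (66.9 Ci/mmol). Incubation 1 h at 37 °C, then rapid filtration and counting. Triplicates at 7–8 concentrations (10^-11 to 10^-4 M). Ki by Cheng–Prusoff; means of at least three experiments.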
A general note: Loss of bound radioactivity is the signal in a displacement assay; it reports binding, not function.

For data set [3], the target named is T1, Muscarinic acetylcholine receptor M1 (Homo sapiens) (UniProt P11229).
T1 sequence (whole entry): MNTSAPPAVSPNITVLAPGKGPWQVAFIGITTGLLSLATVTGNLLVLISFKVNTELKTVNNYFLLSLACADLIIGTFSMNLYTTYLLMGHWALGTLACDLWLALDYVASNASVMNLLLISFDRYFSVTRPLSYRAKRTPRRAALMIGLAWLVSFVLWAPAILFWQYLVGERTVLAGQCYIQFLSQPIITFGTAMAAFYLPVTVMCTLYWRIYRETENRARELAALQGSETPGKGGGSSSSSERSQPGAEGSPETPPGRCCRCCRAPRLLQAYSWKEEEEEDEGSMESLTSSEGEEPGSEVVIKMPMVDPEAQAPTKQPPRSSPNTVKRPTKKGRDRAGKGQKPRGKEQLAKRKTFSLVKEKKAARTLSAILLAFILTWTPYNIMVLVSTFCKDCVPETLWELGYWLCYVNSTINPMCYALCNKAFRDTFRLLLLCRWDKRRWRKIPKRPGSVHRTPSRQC
Description: Displacement of [3H]-pirenzepine from human recombinant muscarinic M1 receptor expressed in CHO cells at 1 uM after 60 mins by Scintillation counting method. It is filed as cell-based.

Data set [4] deals with Sodium-dependent serotonin transporter (Rattus norvegicus) (UniProt P31652). Description: Displacement of [3H]-citalopram from rat cerebral cortex SERT at 1 uM. The format is tissue-based.
The nature of data set [5]: Intrinsic clearance in mouse liver microsomes at 20 uM at pH 7.4 incubated for 15 mins by UPLC/MS analysis in presence of NADPH. The format is ADME. The following applies: read-out: CLH. In general terms: Liver microsomes are vesicles of endoplasmic reticulum, rich in cytochrome P450 enzymes.
A further data set addresses D(2) dopamine receptor (Homo sapiens, UniProt P14416). Description: Displacement of [3H]-Raclopride from human dopamine D2L receptor expressed in HEK293 cells incubated for 1 hr. The format is cell-based. A digest of the protocol: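 Membranes from HEK293 cells stably expressing human D2L receptor, with [3H]-raclopride (74.4 Ci/mmol). Buffer: Tris-HCl, EDTA, MgCl2, 120 mM NaCl, 5 mM KCl, 1.5 mM CaCl2, ascorbate. Incubation 1 h at 37 °C, then filtration. Non-specific binding defined with (+)butaclamol. Triplicates at 7–8 concentrations (10^-11 to 10^-4 M). Ki by Cheng–Prusoff.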

The nature of data set [6]: Metabolic stability in mouse liver microsomes assessed as retention time of compound at 20 uM at pH 7.4 incubated for 15 mins by UPLC/MS analysis in presence of NADPH. It is filed as ADME. To be noted: pH 7.4, 0.25 h. A digest of the protocol: (§1)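 Compound (20 µM) incubated with mouse liver microsomes (0.2 mg/ml) in 100 mM potassium phosphate, pH 7.4, 37 °C. Reaction started with NADPH-regenerating system; blank without NADPH run in parallel. Sampling at 5, 15, 30 and 60 min (some to 120 min), in duplicate. Levallorphan internal standard; UPLC/MS quantitation. t1/2 from ln % remaining vs time.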

Data set [7] addresses Histamine H1 receptor (Homo sapiens) (UniProt P35367). Description: Displacement of [3H]-pyrilamine from human recombinant histamine H1 receptor expressed in HEK293 cells at 1 uM after 60 mins by Scintillation counting method. The format is cell-based.
Data set [8] is described as follows: Half life in mouse liver microsomes at 20 uM at pH 7.4 incubated for 15 mins by UPLC/MS analysis in presence of NADPH. The format is ADME. In short, it runs like this: as §1
Data set [9] concerns the target T2, 5-hydroxytryptamine receptor 1A (Homo sapiens, UniProt P08908).
T2 sequence (P08908 whole entry): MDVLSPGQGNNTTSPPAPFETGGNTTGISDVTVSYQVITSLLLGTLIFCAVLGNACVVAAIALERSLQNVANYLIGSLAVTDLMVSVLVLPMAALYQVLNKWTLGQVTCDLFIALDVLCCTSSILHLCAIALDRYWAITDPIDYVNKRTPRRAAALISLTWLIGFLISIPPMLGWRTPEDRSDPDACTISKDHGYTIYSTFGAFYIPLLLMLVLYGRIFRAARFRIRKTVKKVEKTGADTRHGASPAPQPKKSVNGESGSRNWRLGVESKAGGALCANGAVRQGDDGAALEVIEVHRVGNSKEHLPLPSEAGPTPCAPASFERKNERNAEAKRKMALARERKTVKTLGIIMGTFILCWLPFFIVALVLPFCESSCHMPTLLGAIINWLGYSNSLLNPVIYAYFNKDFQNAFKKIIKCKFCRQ
Description: Displacement of [3H]-8-OH-DPAT from human 5-HT1A receptor expressed in HEK293 cells incubated for 1 hr. It is filed as cell-based. In short, it runs like this: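 Membranes from HEK293 cells stably expressing human 5-HT1A receptor, with [3H]-8-OH-DPAT (187 Ci/mmol). Buffer: 50 mM Tris-HCl, 0.1 mM EDTA, 4 mM MgCl2, pargyline, 0.1% ascorbate. Incubation 1 h at room temperature, then filtration. Non-specific binding defined with 5-HT. Triplicates at 7–8 concentrations. Ki by Cheng–Prusoff.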

In data set [10] the target is T3, 5-hydroxytryptamine receptor 2C (Homo sapiens) (UniProt P28335).
T3 sequence (whole entry): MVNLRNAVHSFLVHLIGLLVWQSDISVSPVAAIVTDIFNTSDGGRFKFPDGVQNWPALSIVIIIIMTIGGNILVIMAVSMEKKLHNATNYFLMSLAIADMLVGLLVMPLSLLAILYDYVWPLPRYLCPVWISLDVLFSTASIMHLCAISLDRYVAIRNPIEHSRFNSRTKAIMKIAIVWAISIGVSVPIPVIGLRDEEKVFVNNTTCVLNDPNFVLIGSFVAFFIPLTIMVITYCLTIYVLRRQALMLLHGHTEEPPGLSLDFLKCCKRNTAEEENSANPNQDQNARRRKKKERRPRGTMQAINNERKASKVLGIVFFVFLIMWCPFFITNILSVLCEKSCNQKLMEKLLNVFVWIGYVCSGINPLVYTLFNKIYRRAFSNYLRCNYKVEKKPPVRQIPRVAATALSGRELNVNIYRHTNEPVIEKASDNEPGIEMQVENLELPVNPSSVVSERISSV
Description: Displacement of [3H]-mesulergine from human recombinant serotonin 5-HT2C receptor expressed in HEK293 cells at 1 uM incubated for 120 mins by scintillation counting method. It is filed as cell-based.

D(2) dopamine receptor, sequence (P14416 whole entry): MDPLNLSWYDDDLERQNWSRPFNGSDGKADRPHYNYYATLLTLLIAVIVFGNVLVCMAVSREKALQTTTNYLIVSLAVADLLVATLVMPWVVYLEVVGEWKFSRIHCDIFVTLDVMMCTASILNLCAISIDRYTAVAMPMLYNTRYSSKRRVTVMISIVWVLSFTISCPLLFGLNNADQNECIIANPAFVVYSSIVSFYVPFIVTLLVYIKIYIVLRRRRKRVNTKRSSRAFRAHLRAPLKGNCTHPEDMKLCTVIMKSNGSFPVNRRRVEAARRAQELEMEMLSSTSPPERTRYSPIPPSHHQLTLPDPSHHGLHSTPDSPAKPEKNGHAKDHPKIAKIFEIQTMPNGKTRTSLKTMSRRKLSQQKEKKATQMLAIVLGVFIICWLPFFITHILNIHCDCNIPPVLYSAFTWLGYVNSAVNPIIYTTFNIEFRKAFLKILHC
5-hydroxytryptamine receptor 7, sequence (P34969 whole entry): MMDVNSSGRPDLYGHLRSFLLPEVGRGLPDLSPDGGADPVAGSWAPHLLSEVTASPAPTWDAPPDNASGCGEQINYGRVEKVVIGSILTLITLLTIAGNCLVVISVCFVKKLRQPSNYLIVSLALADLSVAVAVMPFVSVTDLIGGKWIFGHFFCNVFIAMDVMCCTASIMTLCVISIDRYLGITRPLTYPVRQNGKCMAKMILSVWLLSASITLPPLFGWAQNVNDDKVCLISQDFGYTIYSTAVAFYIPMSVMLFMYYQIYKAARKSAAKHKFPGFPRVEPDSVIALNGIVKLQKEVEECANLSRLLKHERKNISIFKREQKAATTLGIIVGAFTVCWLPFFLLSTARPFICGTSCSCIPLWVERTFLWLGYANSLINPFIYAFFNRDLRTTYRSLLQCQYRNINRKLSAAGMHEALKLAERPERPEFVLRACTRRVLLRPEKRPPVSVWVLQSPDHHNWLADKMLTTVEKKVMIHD
5-hydroxytryptamine receptor 2A, sequence (P28223 whole entry): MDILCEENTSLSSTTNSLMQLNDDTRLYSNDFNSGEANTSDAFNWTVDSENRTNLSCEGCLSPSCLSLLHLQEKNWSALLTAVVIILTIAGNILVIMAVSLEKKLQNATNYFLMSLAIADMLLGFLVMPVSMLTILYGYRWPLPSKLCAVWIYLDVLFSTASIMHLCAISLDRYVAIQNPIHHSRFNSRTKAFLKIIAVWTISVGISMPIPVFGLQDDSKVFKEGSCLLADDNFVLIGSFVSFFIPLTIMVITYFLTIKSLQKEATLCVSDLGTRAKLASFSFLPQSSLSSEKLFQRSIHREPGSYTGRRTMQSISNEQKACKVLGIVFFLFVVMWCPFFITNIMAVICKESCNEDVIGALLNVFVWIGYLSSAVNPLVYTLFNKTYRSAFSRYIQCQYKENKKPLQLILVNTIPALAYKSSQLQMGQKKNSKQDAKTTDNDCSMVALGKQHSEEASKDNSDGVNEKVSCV
Sodium-dependent serotonin transporter (Rattus norvegicus), sequence (P31652 whole entry): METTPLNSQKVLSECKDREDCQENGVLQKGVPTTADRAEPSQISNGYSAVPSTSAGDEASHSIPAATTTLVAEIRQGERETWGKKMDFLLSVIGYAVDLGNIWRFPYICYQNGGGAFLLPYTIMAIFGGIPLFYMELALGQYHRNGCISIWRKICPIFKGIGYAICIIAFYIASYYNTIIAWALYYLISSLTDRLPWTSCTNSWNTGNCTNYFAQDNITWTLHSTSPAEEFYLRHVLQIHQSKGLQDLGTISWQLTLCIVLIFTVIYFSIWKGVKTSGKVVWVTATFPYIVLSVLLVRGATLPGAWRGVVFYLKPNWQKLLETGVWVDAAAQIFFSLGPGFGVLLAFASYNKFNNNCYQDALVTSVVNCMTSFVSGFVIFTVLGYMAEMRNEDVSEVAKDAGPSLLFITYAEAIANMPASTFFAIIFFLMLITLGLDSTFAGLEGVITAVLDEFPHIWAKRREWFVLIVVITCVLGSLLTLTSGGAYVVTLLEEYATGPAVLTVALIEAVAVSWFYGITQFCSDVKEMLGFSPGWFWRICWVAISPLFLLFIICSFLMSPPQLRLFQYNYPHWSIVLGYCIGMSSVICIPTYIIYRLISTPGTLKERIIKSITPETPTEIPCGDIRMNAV
Histamine H1 receptor (Homo sapiens), sequence (P35367 whole entry): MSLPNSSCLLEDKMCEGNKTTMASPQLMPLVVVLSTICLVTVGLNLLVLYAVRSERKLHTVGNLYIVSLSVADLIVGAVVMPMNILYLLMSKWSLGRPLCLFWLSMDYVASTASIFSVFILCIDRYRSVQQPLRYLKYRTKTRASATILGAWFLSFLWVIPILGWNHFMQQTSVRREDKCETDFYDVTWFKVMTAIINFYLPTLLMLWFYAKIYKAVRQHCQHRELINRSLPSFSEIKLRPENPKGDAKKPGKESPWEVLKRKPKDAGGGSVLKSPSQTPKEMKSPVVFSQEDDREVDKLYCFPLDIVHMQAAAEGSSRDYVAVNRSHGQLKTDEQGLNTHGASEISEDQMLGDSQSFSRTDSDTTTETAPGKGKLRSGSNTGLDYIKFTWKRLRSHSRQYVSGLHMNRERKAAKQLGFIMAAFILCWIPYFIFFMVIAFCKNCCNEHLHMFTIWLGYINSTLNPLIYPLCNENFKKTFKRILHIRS

In general, Kb refers to the affinity of an antagonist, worked out from how it opposes an agonist. Usually Ki stands for the dissociation constant of the complex between target and ligand, obtained from inhibition or displacement. A lower Ki goes with higher affinity. A word on the inhibition: it is how much of the control response was suppressed. The half-life is the time in which the quantity being followed falls by half. Regarding `Cn1cc(S(=O)(=O)N(CC2CC2)C2CCN(CCOc3ccccc3C(C)(C)C)CC2)cn1`, the Kb in [1] is 64 nM. Besides, the Ki in [2] was 1480 nM; at D(2) dopamine receptor it was 230 nM; in data set [9] it was 17800 nM. Also, the inhibition in [3] was less than 17%; in data set [4], less than 20%; in data set [7] it was less than 64%; in [10], less than 17%. The microsomal CLint at 20 µM in data set [5] was 77.9 µL/min/mg. In addition, in data set [6], the Retention_time is given as 5.74 min. In addition, the half-life at 20 µM in data set [8] is 44.5 min.
Consider `CN(C1CCN(CCOc2ccccc2C(C)(C)C)CC1)S(=O)(=O)c1cnn(C)c1`, for which the Kb in data set [1] came to 82 nM. The Ki came to 557 nM in [2], 280 nM on D(2) dopamine receptor and 9630 nM in data set [9]. For the same compound, the inhibition in data set [3] is less than 17%; in data set [4], less than 20%; in data set [7], less than 64%; in data set [10], less than 17%. Also, the microsomal CLint at 20 µM in data set [5] was 190 µL/min/mg. Further, in [6], the Retention_time was 5.22 min. In addition, the half-life at 20 µM in [8] came to 20 min.
As for `Cn1cc(S(=O)(=O)N(CC2CC2)C2CCN(CCOc3ccccc3-c3ccccc3)CC2)cn1`, in data set [1], the Kb came to 79 nM. The Ki in data set [2] is 30 nM; at D(2) dopamine receptor, 16 nM; in [9] it was 159 nM. The inhibition in data set [3] is less than 17%; in data set [4], less than 20%; in data set [7], less than 64%; in data set [10], less than 17%. Moreover, the microsomal CLint at 20 µM in data set [5] was 55.9 µL/min/mg. Moreover, the Retention_time in data set [6] is recorded as 5.46 min. Besides, the half-life at 20 µM in data set [8] came out at 62 min.
Regarding `CN(C1CCN(CCOc2ccccc2-c2ccccc2)CC1)S(=O)(=O)c1cnn(C)c1`, the Kb in [1] was found to be 41 nM. The Ki in data set [2] was found to be 58 nM; at D(2) dopamine receptor, 35 nM; in data set [9], 80 nM. The inhibition in data set [3] was less than 17%; in data set [4], less than 20%; in [7], less than 64%; in [10] it was less than 17%. Moreover, the microsomal CLint at 20 µM in [5] is 167 µL/min/mg. The Retention_time in [6] amounted to 4.88 min. In addition, in [8], the half-life at 20 µM was found to be 26.2 min.
